Data set [1] relates to human hepatocellular liver carcinoma (HepG2) cell line. As to the kind of experiment: MTT cytotoxicity assay. The format is cell-based. To be noted: HepG2, 72 h, read-out: IC50 (μg/mL) on cell lines HepG2. The method, boiled down: (§1)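 Cells were grown in DMEM with 10% FBS and 1% antibiotics at 37°C under 5% CO2 and seeded in 96-well plates at 5 × 10^4 cells/well (A549: 5 × 10^3) until confluent. Free or SLN-encapsulated compound was added for 72 h. After a PBS wash, MTT (25 μg/mL) was given for 2 h, formazan was dissolved in DMSO and read at 550 nm. IC50 came from a four-parameter logistic fit; n = 6.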

Data set [2] is described as follows: In vivo pharmacokinetics after intravenous bolus. On the set-up: species or system Wistar rats. To be noted: male, Wistar, rat, plasma, 4.7 mg/kg. The method, boiled down: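 Fasted male Wistar rats (200–250 g) under urethane anaesthesia received a jugular vein injection of 4.7 mg/kg. The free-drug solution was in ethanol/PEG 400/tetraglycol/water. Heart blood (0.3 mL) was taken at set times, and plasma was extracted with dichloromethane using diclofenac as internal standard, then analysed by HPLC-ECD. A compartment model was fitted; AUC0–∞ by trapezoidal rule plus extrapolation, Cl = dose/AUC0–∞; n = 3.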

The nature of another data set: In vitro release study. The format is physicochemical. The note with it: pH 7.4 PBS containing 1% F-127. The method, boiled down: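 Dialysis bags (MWCO 12,000–14,000 Da, pre-soaked 12 h in water) held 1 mL SLN suspension in 100 mL pH 7.4 phosphate buffer with 1% Pluronic F-127 (sink) at 37°C. At intervals, 1 mL receiver aliquots were withdrawn and replaced with fresh medium. Drug was quantified by C18 HPLC with electrochemical detection. Release percentage was fitted to kinetic models; n = 4.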

The nature of data set [3]: Solubility of PK-L4 in aqueous and receptor media. To be noted: compared: pH 7.4 PBS, pH 7.4 PBS containing 1% F-68, pH 7.4 PBS containing 1% F-127. The format is physicochemical.
Data set [4] has as its system human breast adenocarcinoma (MDA-MB-231) cell line. Nature of the data set: MTT cytotoxicity assay. The format is cell-based. The note with it: MDA-MB-231, 72 h, read-out: IC50 (μg/mL) on cell lines MDA-MB-231. The method, boiled down: as §1
For data set [5] the following is noted: cited from earlier work.
The nature of data set [6]: Biodistribution in tissues and organs after intravenous administration. The note with it: Wistar rats, 4.7 mg/kg intravenous, 30 minutes. The format is in vivo.
For data set [7], the system named is human breast adenocarcinoma with estrogen receptor (MCF7) cell line. As to the kind of experiment: MTT cytotoxicity assay. The format is cell-based. To be noted: MCF7, 72 h, read-out: IC50 (μg/mL) on cell lines MCF7. The method, boiled down: as §1
The subject of data set [8] is human oral squamous cell carcinoma (Ca9-22) cell line. As to the kind of experiment: MTT cytotoxicity assay. The format is cell-based. To be noted: Ca9-22, 72 h, read-out: IC50 (μg/mL) on cell lines Ca9-22. The method, boiled down: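 Ca9-22 cells grown in DMEM with 10% FBS and 1% antibiotics at 37°C, 5% CO2. Seeded at 5 × 10^4 cells/well and grown to confluence. Free or SLN-encapsulated test compound (added solution at 40 μg/mL) applied for 72 hours. After a PBS wash, MTT (25 μg/mL) for 2 h, then DMSO. Absorbance read at 550 nm; IC50 from a four-parameter logistic fit.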

For data set [9], the system named is human lung carcinoma (A549) cell line. Nature of the data set: MTT cytotoxicity assay. The format is cell-based. To be noted: A549, 72 h, read-out: IC50 (μg/mL) on cell lines A549. The essentials: as §1
For data set [10] the following is noted: cited from earlier work. The source holds these as a separate data set.

Converted amounts (≈) assume the structure as drawn.

Turning to `COc1ccc(Nc2c3ccccc3nc3occ(Cl)c23)cc1` [PK-L4, 3-Chloro-4-[(4-methoxyphenyl)amino]furo[2,3-b]quinoline], the IC50 was 0.04 µg/mL (≈ 0.123 µM) in data set [1]; 2.14 µg/mL (≈ 6.59 µM) in data set [4]; 8.47 µg/mL (≈ 26.1 µM) in data set [7]; 0.04 µg/mL (≈ 0.123 µM) in data set [8]; 0.11 µg/mL (≈ 0.339 µM) in [9]. Besides, in [2], the AUC(0-inf) was found to be 1160 ± 87 ng·h/mL. For the same molecule, in data set [2], the MRT worked out at 61 ± 8.7 min. The molecule further registered a Vd in [2] of 4.12 ± 0.395 L/kg. The same molecule showed a clearance in [2] of 67.9 mL/min/kg. Also, the half-life in data set [2] (half-life alpha, after intravenous bolus, rat plasma) was 4.68 ± 1.38 min. The “Best-fitting release kinetics model” value in “In vitro release study” is “Higuchi order”. The “Solubility of PK-L4 in receptor media” value in data set [3] is reported as “pH 7.4 PBS containing 1% F-127 exhibited the best solubility”. In [5], the “Solubility in water and biocompatible media” value is listed as “water insoluble”. Also, the “Main sites of PK-L4 deposition in tissues” value in [6] was “mainly located in the spine, followed by the lungs, brain, small intestine, and heart”.
For the molecule `COc1cc(NS(C)(=O)=O)ccc1Nc1c2ccccc2nc2ccccc12` [Amsacrine], the half-life in plasma in data set [10] was 20 to 30 min.
For the molecule `COc1cccc2c1C(=O)c1c(O)c3c(c(O)c1C2=O)C[C@@](O)(C(=O)CO)C[C@@H]3O[C@H]1C[C@H](N)[C@H](O)[C@H](C)O1` [Doxorubicin solution, reference compound], the IC50 in data set [1] stood at 0.11 µg/mL (≈ 0.202 µM); in data set [4], 0.51 µg/mL (≈ 0.938 µM); in data set [7] it was 0.43 µg/mL (≈ 0.791 µM); in data set [8], 0.14 µg/mL (≈ 0.258 µM); in [9], 0.4 µg/mL (≈ 0.736 µM).

Source of the values: publication PMC3457677 (International Journal of Nanomedicine, 2012).
